# In the M2OR odorant receptor database:
# Assays:
# Details in all cases: stereoisomer not certain
# UniProt A2ATE5 = target: T1, UniProt A2ATE5
# T1 sequence (whole entry): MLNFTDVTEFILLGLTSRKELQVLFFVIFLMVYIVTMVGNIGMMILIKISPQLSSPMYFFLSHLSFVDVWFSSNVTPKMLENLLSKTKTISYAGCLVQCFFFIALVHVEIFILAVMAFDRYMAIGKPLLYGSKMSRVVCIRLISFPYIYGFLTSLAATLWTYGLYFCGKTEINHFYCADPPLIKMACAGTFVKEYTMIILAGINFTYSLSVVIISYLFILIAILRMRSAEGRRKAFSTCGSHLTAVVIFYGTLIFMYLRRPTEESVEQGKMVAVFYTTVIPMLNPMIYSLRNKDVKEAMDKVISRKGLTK
# Summary of the method: (§1)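 Values were gathered from published papers (main text and supplementary material), with extra details requested from the original authors when needed, and checked for typos and inconsistencies. Each receptor–molecule pair is called responsive (active) if the original authors judged the measured signal statistically different from baseline, and non-responsive (inactive) otherwise. Assay methods varied by source, often transient mammalian cell-line luciferase assays. Recorded details include cell line, G-protein, co-transfected protein and tags.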
# UniProt A2AVB0 = target: T2, UniProt A2AVB0
# T2 sequence (whole entry): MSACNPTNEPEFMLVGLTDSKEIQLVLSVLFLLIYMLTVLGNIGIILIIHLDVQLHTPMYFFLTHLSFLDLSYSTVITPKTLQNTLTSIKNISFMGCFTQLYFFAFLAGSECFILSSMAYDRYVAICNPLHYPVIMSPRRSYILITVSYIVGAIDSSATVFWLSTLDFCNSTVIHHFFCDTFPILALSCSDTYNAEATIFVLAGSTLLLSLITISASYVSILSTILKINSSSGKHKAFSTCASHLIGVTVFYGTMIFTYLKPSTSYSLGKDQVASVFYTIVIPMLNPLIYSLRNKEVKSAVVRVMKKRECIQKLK
# Summary of the method: as §1
# UniProt E9PVX1 = target: T3, UniProt E9PVX1
# T3 sequence (whole entry): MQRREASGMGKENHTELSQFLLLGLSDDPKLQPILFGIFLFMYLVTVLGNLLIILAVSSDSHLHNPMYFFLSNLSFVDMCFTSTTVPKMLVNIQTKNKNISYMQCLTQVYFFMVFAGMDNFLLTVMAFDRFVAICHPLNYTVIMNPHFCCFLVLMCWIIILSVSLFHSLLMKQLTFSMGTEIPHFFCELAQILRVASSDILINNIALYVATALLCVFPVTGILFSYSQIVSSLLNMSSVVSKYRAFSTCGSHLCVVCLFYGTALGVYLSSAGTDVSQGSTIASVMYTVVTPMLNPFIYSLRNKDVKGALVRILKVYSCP
# Summary of the method: as §1
# UniProt E9PZ66 = target: T4, UniProt E9PZ66
# T4 sequence (whole entry): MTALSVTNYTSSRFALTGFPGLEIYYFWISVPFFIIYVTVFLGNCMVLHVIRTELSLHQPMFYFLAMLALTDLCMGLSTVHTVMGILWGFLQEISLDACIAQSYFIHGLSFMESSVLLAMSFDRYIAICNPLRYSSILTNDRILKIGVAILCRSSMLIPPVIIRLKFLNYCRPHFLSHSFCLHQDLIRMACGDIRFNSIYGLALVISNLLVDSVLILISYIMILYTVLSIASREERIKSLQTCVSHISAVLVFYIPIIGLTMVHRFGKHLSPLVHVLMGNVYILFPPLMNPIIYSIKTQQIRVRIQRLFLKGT
# Summary of the method: as §1
# UniProt E9Q4X7 = target: T5, UniProt E9Q4X7
# T5 sequence (whole entry): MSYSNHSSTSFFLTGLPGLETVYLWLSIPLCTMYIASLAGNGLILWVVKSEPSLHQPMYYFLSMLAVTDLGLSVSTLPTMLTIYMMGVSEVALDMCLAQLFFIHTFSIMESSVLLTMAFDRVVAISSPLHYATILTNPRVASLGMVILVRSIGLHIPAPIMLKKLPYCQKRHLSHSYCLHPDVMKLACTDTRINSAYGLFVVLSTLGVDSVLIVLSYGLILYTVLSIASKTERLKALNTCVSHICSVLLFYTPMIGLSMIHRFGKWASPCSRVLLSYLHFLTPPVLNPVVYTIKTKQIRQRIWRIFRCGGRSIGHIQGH
# Summary of the method: as §1
# UniProt E9Q546 = target: T6, UniProt E9Q546
# T6 sequence (whole entry): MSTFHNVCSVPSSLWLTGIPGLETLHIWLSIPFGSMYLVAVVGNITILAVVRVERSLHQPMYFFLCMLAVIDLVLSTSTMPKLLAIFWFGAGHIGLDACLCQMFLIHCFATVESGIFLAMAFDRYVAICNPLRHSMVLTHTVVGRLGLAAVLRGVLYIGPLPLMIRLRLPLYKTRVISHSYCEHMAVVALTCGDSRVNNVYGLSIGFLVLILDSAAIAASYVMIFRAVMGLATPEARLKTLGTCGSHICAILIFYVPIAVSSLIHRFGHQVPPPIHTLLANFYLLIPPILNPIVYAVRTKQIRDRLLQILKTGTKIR
# Summary of the method: as §1
# UniProt E9Q6Z7 = target: T7, UniProt E9Q6Z7
# T7 sequence (whole entry): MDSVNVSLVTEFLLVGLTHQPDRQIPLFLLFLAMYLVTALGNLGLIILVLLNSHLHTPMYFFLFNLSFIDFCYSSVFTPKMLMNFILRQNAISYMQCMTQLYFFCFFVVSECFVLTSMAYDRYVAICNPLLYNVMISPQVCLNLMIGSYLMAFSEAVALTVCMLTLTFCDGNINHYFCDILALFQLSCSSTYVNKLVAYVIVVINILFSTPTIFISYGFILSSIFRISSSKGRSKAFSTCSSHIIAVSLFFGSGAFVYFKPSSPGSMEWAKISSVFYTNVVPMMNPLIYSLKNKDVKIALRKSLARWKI
# Summary of the method: as §1
# UniProt E1BM68 = target: T8, UniProt E1BM68
# T8 sequence (whole entry): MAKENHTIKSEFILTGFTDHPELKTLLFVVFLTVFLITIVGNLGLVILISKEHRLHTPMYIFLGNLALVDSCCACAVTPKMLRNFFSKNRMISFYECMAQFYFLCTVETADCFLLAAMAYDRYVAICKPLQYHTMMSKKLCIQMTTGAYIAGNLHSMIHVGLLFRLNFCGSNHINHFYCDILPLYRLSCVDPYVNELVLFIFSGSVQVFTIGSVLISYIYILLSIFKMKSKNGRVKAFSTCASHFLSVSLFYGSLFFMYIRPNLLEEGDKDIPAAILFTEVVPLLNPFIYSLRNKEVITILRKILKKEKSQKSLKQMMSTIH
# Summary of the method: as §1
# UniProt E9QAT7 = target: T9, UniProt E9QAT7
# T9 sequence (whole entry): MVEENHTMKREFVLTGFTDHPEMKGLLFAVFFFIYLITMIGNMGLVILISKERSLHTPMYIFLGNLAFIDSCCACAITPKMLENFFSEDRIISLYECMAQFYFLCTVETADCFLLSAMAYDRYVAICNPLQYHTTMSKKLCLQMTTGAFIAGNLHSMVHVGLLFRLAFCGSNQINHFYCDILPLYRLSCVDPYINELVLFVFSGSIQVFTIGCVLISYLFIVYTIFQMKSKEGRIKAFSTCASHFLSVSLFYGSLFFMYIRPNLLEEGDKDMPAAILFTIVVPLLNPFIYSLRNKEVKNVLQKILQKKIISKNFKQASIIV
# Summary of the method: as §1
# UniProt E9PX47 = target: T10, UniProt E9PX47
# T10 sequence (whole entry): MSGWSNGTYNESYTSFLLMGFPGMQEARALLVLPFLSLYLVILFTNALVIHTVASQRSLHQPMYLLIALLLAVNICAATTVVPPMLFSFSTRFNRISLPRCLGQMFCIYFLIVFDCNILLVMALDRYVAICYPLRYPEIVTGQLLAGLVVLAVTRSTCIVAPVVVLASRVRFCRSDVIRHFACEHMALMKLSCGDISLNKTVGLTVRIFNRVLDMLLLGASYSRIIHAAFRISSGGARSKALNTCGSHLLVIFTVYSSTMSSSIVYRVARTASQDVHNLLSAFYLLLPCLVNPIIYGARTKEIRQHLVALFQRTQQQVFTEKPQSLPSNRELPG
# Summary of the method: as §1
# UniProt E9PXN3 = target: T11, UniProt E9PXN3
# T11 sequence (whole entry): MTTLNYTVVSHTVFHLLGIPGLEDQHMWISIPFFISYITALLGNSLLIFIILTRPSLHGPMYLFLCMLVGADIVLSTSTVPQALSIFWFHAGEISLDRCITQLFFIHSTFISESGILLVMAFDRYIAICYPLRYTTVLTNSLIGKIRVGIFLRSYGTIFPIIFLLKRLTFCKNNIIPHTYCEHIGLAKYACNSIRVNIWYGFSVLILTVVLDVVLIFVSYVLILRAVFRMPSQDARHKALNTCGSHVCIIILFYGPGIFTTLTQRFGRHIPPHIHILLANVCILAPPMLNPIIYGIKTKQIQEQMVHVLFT
# Summary of the method: as §1
# UniProt E9Q9Z6 = target: T12, UniProt E9Q9Z6
# T12 sequence (whole entry): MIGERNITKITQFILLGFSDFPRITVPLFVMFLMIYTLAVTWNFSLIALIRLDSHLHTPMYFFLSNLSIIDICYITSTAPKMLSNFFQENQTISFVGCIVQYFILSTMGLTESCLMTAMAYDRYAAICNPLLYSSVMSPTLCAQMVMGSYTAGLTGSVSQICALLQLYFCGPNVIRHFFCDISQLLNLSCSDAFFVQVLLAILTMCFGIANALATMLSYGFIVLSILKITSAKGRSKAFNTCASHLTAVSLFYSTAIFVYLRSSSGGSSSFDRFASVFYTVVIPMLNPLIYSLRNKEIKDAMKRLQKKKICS
# Summary of the method: as §1
compound,measurement,setting,value
CCCCCCCOC(=O)C(C)C,odorant receptor agonist call,UniProt A2ATE5,inactive
same,odorant receptor agonist call,UniProt A2AVB0,inactive
same,odorant receptor agonist call,UniProt E9PVX1,inactive
same,odorant receptor agonist call,UniProt E9PZ66,inactive
same,odorant receptor agonist call,UniProt E9Q4X7,inactive
same,odorant receptor agonist call,UniProt E9Q546,inactive
same,odorant receptor agonist call,UniProt E9Q6Z7,inactive
OCCCCCCCCCO,odorant receptor agonist call,UniProt A2ATE5,inactive
same,odorant receptor agonist call,UniProt A2AVB0,inactive
same,odorant receptor agonist call,UniProt E9PVX1,inactive
same,odorant receptor agonist call,UniProt E9PZ66,inactive
same,odorant receptor agonist call,UniProt E9Q4X7,inactive
same,odorant receptor agonist call,UniProt E9Q546,inactive
same,odorant receptor agonist call,UniProt E9Q6Z7,inactive
Cc1occc1SSc1ccoc1C,odorant receptor agonist call,UniProt A2ATE5,inactive
same,odorant receptor agonist call,UniProt A2AVB0,inactive
same,odorant receptor agonist call,UniProt E9PVX1,inactive
same,odorant receptor agonist call,UniProt E9PZ66,inactive
same,odorant receptor agonist call,UniProt E9Q4X7,inactive
same,odorant receptor agonist call,UniProt E9Q546,inactive
same,odorant receptor agonist call,UniProt E9Q6Z7,inactive
Cc1cncc(C)n1,odorant receptor agonist call,UniProt E1BM68,active
same,odorant receptor agonist call,UniProt E9QAT7,active
COC1=C(C)OC(C)C1=O (configuration not stated),odorant receptor agonist call,UniProt E1BM68,inactive
same,odorant receptor agonist call,UniProt E9QAT7,inactive
CCc1nccnc1C(C)=O,odorant receptor agonist call,UniProt E1BM68,active
same,odorant receptor agonist call,UniProt E9QAT7,inactive
CCCCOC(=O)CCC,odorant receptor agonist call,UniProt E9PX47,inactive
same,odorant receptor agonist call,UniProt E9PXN3,inactive
O=C1CCCCCCCCCCCCCC1,odorant receptor agonist call,UniProt E9Q9Z6,active
CC(=O)c1nccnc1C,odorant receptor agonist call,UniProt E1BM68,active
same,odorant receptor agonist call,UniProt E9QAT7,inactive
CCc1cnc(C)c(C)n1,odorant receptor agonist call,UniProt E1BM68,inactive
same,odorant receptor agonist call,UniProt E9QAT7,active
O=C1CCCCCC=CCCCCCCCCO1,odorant receptor agonist call,UniProt E9Q9Z6,inactive
O=C1CCCCCCC=CCCCCCCC1,odorant receptor agonist call,UniProt E9Q9Z6,active
O=C1CCCCCCCCCC1,odorant receptor agonist call,UniProt E9Q9Z6,inactive
CCCCCCCCCCCC(=O)O,odorant receptor agonist call,UniProt E9PXN3,active
CCCCCCCCCCCCCC(C)=O,odorant receptor agonist call,UniProt E9Q9Z6,active
C1CCCCCCCCCCCCCC1,odorant receptor agonist call,UniProt E9Q9Z6,inactive
CC1CCCCCCCCCCCCC(=O)C1 (configuration not stated),odorant receptor agonist call,UniProt E9Q9Z6,active
Cc1cnccn1,odorant receptor agonist call,UniProt E1BM68,active
same,odorant receptor agonist call,UniProt E9QAT7,inactive
CCc1nccnc1C,odorant receptor agonist call,UniProt E1BM68,active
same,odorant receptor agonist call,UniProt E9QAT7,inactive
Cc1nccnc1C,odorant receptor agonist call,UniProt E1BM68,active
same,odorant receptor agonist call,UniProt E9QAT7,inactive
CCCCCCCC(=O)CCCCCCC,odorant receptor agonist call,UniProt E9Q9Z6,inactive
CCc1nccnc1OC,odorant receptor agonist call,UniProt E1BM68,active
same,odorant receptor agonist call,UniProt E9QAT7,active
CC1C(C)(C)C2=C(C(=O)CCC2)C1(C)C (configuration not stated),odorant receptor agonist call,UniProt E9Q9Z6,inactive
O=C1CCCC=CCCCCCCCCCC1,odorant receptor agonist call,UniProt E9Q9Z6,active
